In ChEMBL document CHEMBL4513216, “Probing the Open Global Health Chemical Diversity Library for Multistage-Active Starting Points for Next-Generation Antimalarials” (ACS Infect Dis, 2020):

Assay: Toxicity liver stage against HepG2, at 10uM
Assay type: cell-based
Design: test concentration 10 uM, cell line HepG2-A16-CD81EGFP
Settings: human, HepG2-A16-CD81EGFP cells; read-out: INHIBITION
Procedure, shortened: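 Uninfected HepG2-A16-CD81EGFP cells, 3 × 10^3 per well, 1536-well, plated on prespotted compound at 10 μM final, parasite-free screening media added to match infected plates; puromycin 10 μM positive, DMSO 0.5% negative; run in parallel with 48 h PbLuc assay at 37 °C, 5% CO2; viability by CellTiter-Glo luminescence, normalized to controls.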

SMILES	cytotoxicity at 10 µM
CC(C)(C)c1coc([C@@H]2COCCN2Cc2csnn2)n1	3.33%
Cc1cc(Cc2ccc(S(=O)(=O)N3CCCC3)cc2)c(=O)[nH]n1	6.47%
N#Cc1nc(COc2ccc3c(c2)OCO3)oc1N1CCCCCC1	-34.6%
CCN(CC)CCSc1nnc(N2CCN(c3ccccc3)CC2)s1	-21.9%
CCOC(=O)CN1CCC2(CCCN(CCOc3ccccc3)C2)C1 (configuration not stated)	-2.63%
O=C([C@H]1CCCO1)N1CC[C@@H](O)[C@@H]1Cc1ccccc1	1.41%
c1ccc(O[C@@H]2CC[C@H]3[C@H]2OCCN3Cc2ccsc2)nc1	1.24%
Cc1oncc1C(=O)N1CC[C@H]2[C@H]1CCN2Cc1ccccn1	6.15%
CNc1nc2c(s1)C(c1ccccc1Cl)CC(=O)N2 (configuration not stated)	2.82%
Cc1noc(C2CCN(C(=O)c3cccs3)CC2)n1	-1.22%
CCCC(=O)NCCc1cc(NC)nc(-c2ccccn2)n1	1.12%
COc1ccccc1CN1CCCC(Cc2nccnc2N)C1 (configuration not stated)	-3.81%
CCC(=O)N1CCC(c2ncncc2C)CC1	-11.5%
Cc1cc(CC2COCCN(CCc3ccccc3)C2)ncn1 (configuration not stated)	2.04%
c1ccc(N2CCN(Cc3cnc(C4CCCCO4)nc3)CC2)cc1 (configuration not stated)	0.59%
Cc1n[nH]cc1C(=O)N1CCCC(n2nnc3cc(F)ccc32)C1 (configuration not stated)	-2.91%
CC(C)NC(=O)N1CCCCCC1C1CCN(c2ncccn2)CC1 (configuration not stated)	-23.2%
Cc1cc(N(C)C)nc(N2CCn3c(nnc3C3CC3)C2)n1	0.485%
CS(=O)(=O)CCn1ccc(NC(=O)Cc2ccccc2F)n1	3.73%
CC(O)CN(C(=O)NC1CCN(CC2CCCCC2)CC1)C(C)C (configuration not stated)	7.46%
Cc1ccc(C(=O)Nc2ccccc2N2CCCC2)n1C	5.55%

SMILES	cytotoxicity at 10 µM
COCc1nc(C(=O)NS(=O)(=O)c2ccc(F)c(F)c2)cs1	7.97%
CN(CCOc1ccc(F)cc1)S(=O)(=O)c1cnn(C)c1	-3.23%
COCCCN(C)S(=O)(=O)c1ccc(C(F)(F)F)cc1C#N	-4.55%
CC(C)c1nnc2n1CCN(C(C)c1nnc(-c3cccs3)o1)C2 (configuration not stated)	7.8%
CCS(=O)(=O)CCN(C)Cc1cc(C)ccc1OC	-51.5%
O=C(c1ccc2c(c1)[nH]c(=O)n2C1CCCC1)N1CCC1	-46.4%
Cn1cc(CCCN2CCN(C(=O)c3cccc(O)c3)CC2)cn1	-46.1%
CC(O)(CNc1ccccn1)c1ccccc1 (configuration not stated)	-44.3%
CCCS(=O)(=O)N1CCC(NC(=O)c2ccc(Cl)s2)CC1	22.4%
CC(=O)NCc1nnn2c1CN(c1ncc(C)cn1)CCC2	-102%
CN(CCCc1cnn(C)c1)c1nccc(-c2cc(C(=O)O)ccn2)n1	-3.29%
CCCN1CCN(C(=O)c2cccc(C)n2)[C@H]2CS(=O)(=O)C[C@H]21	2.13%
C=C(C)COc1ccc(C(=O)NCCn2c(C)cc(C)nc2=O)cc1	-4.83%
CC1(C)CNC(=O)c2nc(C3CCN(C(=O)C4CC4)CC3)[nH]c2C1	2.26%
CCOCc1nc(-c2cccc(OC)c2OC)n(C2CCN(C)CC2)n1	-1.76%
CC(C1CCN(Cc2c(Cl)ccc(O)c2Cl)CC1)N1CCN(C)CC1 (configuration not stated)	-12%
Cc1cnn(CC2CCN(c3cc(C(C)C)nc4ccnn34)CC2)c1	-10.5%
O=S(=O)(N1CCOCC1)N1CCCCC1CCc1ccc(O)cc1 (configuration not stated)	-4.44%
N#Cc1cccc(OC23CCCN(CC2)C3)c1 (configuration not stated)	1.73%
Cc1cccc2[nH]c(-c3cn(C4CCNCC4)nn3)nc12	-6.47%
CN(C)CC(=O)N1CCc2cccc(S(=O)(=O)N3CCOCC3)c2C1	6.8%

SMILES	cytotoxicity at 10 µM
CCCN1CCCC2(CCN(Cc3cncn3C3CCCC3)C2)C1=O (configuration not stated)	-13%
CCCN1CCCC2(CCN(S(=O)(=O)c3cc(C)nn3CC)C2)C1=O (configuration not stated)	4.82%
O=C(NCc1cn2c(n1)SCC2)c1cn(CCN2CCCCC2)nn1	-3.69%
CCc1cc(N2CCC(NCCc3ccc(C)o3)CC2)nc(C)n1	-0.554%
CC(C)N1CCCC(C(=O)N2CCN(c3cccc(C(=O)O)c3)CC2)C1 (configuration not stated)	9.45%
CC1=C(C(=O)NCc2cccnc2-n2cnc3ccccc32)OCCO1	-2%
O=c1[nH]nc(CNCc2ccc(OC34CCCN(CC3)C4)cc2)[nH]1 (configuration not stated)	-2.83%
CN(CCO)Cc1nnc(C2CCN(C(=O)c3ccccc3)CC2)n1C	1.93%
CCCc1ccc(CN2CCC3(CCC(=O)N(C)CC3)CC2)o1	-4.35%
CC(=O)N1CCN(Cc2ccc(C(F)(F)F)c(F)c2)CC(O)C1 (configuration not stated)	-2.2%
COc1nc2c(cc1C(=O)N1C[C@H](N)C[C@H]1C(=O)NC(C)C)CCC2	-9.49%
CC(C(=O)NCc1ccc(N2CCNC(=O)C2)cc1)c1cccs1 (configuration not stated)	-4.43%
Cc1cc(C(=O)N2CCCC2)ccc1NCc1nc(CC(C)C)no1	-4.09%
O=C(NCCc1ccc(Cl)s1)NCc1nnc2n1CCCC2	-2.45%
Cn1ccnc1CN1CCCN(C(=O)c2ccc3[nH]cnc3c2)CC1	-0.565%
Cc1cnn(CC2CN(c3ccc(C#N)cn3)CCO2)c1 (configuration not stated)	-1.26%
O=C(CS(=O)(=O)Cc1cc(Cl)c2c(c1)OCO2)N1CCCC1	-8.91%
Cc1nc(C)c(CC(=O)Nc2nc(C)c(C)s2)c(=O)[nH]1	-6.28%
Cc1noc(C)c1C(C)C(=O)N1CCCN(Cc2cscn2)CC1 (configuration not stated)	-4.28%
Cc1cc(C)n(CC2CCCN2C(=O)c2ccc3ccccc3n2)n1 (configuration not stated)	-2.53%
Cc1cc(C)n(CC2CCCN2C(=O)c2cccnc2N(C)C)n1 (configuration not stated)	-3.56%

SMILES	cytotoxicity at 10 µM
Cc1nnc(CN2CCN(CCOc3ccccc3C#N)CC2)n1C	-5.8%
O=C(NCc1cc[nH]n1)N1CCCCC(N2CCCC2)C1 (configuration not stated)	-11.5%
COc1cccc(CCNC(=O)CN2CCCC2c2noc(C)n2)c1 (configuration not stated)	-0.489%
CC(NC(=O)CCC(=O)c1cccs1)c1nnc2n1CCCCC2 (configuration not stated)	-7.76%
COCC(C)NC(=O)c1cc(Br)c2c(c1)OCCO2 (configuration not stated)	3.54%
CCc1ncncc1C(=O)N1CCOC(c2nc(C)n[nH]2)C1 (configuration not stated)	0.842%
COCCN(Cc1nc2c(cnn2C)c(=O)[nH]1)Cc1ccco1	-5.04%
Cc1nnc(CN2CCN(CC(O)c3cccc(F)c3)CC2)n1C (configuration not stated)	-1.92%
Cc1nc(CN2CCOC(Cn3cncn3)C2)nc2ccccc12 (configuration not stated)	-0.241%
Cc1nc2c(c(C)c1CC(=O)Nc1cccc(C#N)c1)c(=O)[nH]n2C	3.99%
O=C(C1CCCCC1)N1CC2(CCNCC2)C1	-8.58%
CCOC(=O)N1CC2(CCNCC2)c2cc(Cl)ccc21	-0.449%
CN(C)CCN1CCOCC2(CCCN(C(=O)c3ccccc3)C2)C1 (configuration not stated)	5.31%
Cc1ccc(CN2CCCC3(CCCC(=O)N3)C2)s1 (configuration not stated)	-0.361%
c1ccc(CN2CCCC3(CCN(Cc4cccs4)C3)C2)nc1 (configuration not stated)	-8.75%
Cn1nnc2c1CCN(Cc1ccccn1)C2COCc1ccccc1 (configuration not stated)	-117%
CC[C@@H]1N(Cc2ccc(F)cc2)CCC[C@]12CCC(=O)N2C	9.42%
CO[C@@H]1CCN(Cc2ccccn2)[C@@H]2CN(Cc3ccco3)C[C@@H]21	6.73%
CS(=O)(=O)N1C[C@@H]2CC[C@H]1CN(Cc1ccncc1)C2	-2.34%
